From ChEMBL document CHEMBL3758148, “4-Phenylpyridin-2-one Derivatives: A Novel Class of Positive Allosteric Modulator of the M1 Muscarinic Acetylcholine Receptor” (J Med Chem, 2016)
Calls of active or inactive are those of the source. No cut-off for these calls is given here.

How the values were obtained:
[1] = biological target: Muscarinic acetylcholine receptor M3 (Homo sapiens) (UniProt P20309); experiment: Displacement of [3H]NMS from human muscarinic M3 receptor expressed in CHO Flp-In cells up to 10 uM after 1 hr by microbeta liquid scintillation counting-based radioligand binding assay; assay type: cell-based
How it was run: (§1)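 Whole Flp-In CHO cells expressing hM2, hM3, hM4 or hM5 were incubated with [3H]NMS, ACh and modulator up to 10 μM in HEPES-buffered saline pH 7.4, 1 h at 37 °C. Bound radioactivity was counted by scintillation after two ice-cold saline washes.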

[2] = biological target: T1, Muscarinic acetylcholine receptor M1 (Homo sapiens) (UniProt P11229); experiment: Allosteric agonist activity at human muscarinic M1 receptor expressed in CHO Flp-In cells assessed as intrinsic activity measured as IP1 accumulation after 1 hr by HTRF method; assay type: functional, cell-based
T1 sequence (whole entry): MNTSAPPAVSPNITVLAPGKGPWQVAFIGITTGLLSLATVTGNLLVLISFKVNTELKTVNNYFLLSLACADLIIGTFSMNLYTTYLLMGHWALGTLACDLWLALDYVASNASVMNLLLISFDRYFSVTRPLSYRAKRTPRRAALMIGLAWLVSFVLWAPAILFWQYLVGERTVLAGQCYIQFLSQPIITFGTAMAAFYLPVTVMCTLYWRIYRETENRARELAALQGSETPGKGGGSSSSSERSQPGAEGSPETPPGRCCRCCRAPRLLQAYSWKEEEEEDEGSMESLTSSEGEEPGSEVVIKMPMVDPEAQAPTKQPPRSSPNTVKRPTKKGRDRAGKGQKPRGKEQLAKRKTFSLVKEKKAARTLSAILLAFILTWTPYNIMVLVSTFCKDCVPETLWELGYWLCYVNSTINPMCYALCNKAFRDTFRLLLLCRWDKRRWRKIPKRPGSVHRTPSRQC
How it was run: (§2)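 Suspended Flp-In CHO cells stably expressing hM1, stimulated at 10⁶ cells/ml in HEPES buffer with 50 mM LiCl, pH 7.4, using increasing ACh with or without increasing modulator, 1 h at 37 °C, 5% CO2. IP1 read by HTRF (665/590 nm ratio). Curves fitted globally to the operational model of allosterism, with KB fixed from binding. Mean ± SEM, ≥3 experiments in duplicate.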

[3] = biological target: T2, Muscarinic acetylcholine receptor M2 (Homo sapiens) (UniProt P08172); experiment: Displacement of [3H]NMS from human muscarinic M2 receptor expressed in CHO Flp-In cells up to 10 uM after 1 hr by microbeta liquid scintillation counting-based radioligand binding assay; assay type: cell-based; how it was run: as §1
T2 sequence (whole entry): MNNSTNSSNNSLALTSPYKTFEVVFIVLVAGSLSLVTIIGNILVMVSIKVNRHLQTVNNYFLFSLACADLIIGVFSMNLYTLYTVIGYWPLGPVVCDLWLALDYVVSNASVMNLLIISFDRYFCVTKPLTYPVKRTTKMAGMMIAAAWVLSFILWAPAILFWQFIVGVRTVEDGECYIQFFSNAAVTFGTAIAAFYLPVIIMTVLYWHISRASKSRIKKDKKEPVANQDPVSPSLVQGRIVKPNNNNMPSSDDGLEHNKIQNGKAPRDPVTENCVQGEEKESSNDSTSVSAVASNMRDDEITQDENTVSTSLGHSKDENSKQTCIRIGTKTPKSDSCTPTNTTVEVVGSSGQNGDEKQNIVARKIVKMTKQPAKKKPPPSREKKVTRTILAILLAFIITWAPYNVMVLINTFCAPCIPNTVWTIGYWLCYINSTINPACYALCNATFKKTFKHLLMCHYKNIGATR

[4] = biological target: T3, Muscarinic acetylcholine receptor M4 (Homo sapiens) (UniProt P08173); experiment: Displacement of [3H]NMS from human muscarinic M4 receptor expressed in CHO Flp-In cells up to 10 uM after 1 hr by microbeta liquid scintillation counting-based radioligand binding assay; assay type: cell-based; how it was run: as §1
T3 sequence (whole entry): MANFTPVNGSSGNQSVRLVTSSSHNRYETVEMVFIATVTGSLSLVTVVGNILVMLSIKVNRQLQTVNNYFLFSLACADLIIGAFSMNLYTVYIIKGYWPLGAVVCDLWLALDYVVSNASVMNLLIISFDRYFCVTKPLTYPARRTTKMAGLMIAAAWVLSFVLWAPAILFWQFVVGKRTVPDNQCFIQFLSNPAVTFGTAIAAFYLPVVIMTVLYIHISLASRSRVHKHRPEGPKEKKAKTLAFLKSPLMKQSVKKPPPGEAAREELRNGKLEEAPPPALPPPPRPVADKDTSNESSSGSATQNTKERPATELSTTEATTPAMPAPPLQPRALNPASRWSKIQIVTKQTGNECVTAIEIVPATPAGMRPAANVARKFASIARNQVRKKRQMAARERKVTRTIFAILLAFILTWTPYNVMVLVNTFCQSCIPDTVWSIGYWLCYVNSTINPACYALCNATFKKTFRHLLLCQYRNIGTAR

[5] = biological target: T4, Muscarinic acetylcholine receptor M5 (Homo sapiens) (UniProt P08912); experiment: Displacement of [3H]NMS from human muscarinic M5 receptor expressed in CHO Flp-In cells up to 10 uM after 1 hr by microbeta liquid scintillation counting-based radioligand binding assay; assay type: cell-based; how it was run: as §1
T4 sequence (whole entry): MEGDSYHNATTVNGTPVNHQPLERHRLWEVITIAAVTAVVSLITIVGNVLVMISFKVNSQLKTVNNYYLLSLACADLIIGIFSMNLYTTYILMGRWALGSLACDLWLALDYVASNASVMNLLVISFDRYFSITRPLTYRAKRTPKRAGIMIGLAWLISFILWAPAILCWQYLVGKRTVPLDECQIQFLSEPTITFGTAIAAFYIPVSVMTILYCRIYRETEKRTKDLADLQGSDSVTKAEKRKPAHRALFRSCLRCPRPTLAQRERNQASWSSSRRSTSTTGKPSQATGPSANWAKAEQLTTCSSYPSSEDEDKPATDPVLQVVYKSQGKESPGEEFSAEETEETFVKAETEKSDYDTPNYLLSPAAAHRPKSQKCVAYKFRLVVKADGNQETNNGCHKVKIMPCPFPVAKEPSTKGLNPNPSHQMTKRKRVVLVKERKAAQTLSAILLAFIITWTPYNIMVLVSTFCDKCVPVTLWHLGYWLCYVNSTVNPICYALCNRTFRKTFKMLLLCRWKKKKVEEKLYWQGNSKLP

[6] = biological target: T1, Muscarinic acetylcholine receptor M1 (Homo sapiens); experiment: Positive allosteric modulation of human muscarinic M1 receptor expressed in CHO Flp-In cells assessed as functional cooperativity with acetylcholine measured as IP1 accumulation after 1 hr by HTRF method; assay type: cell-based; how it was run: as §2
[7] = biological target: T1, Muscarinic acetylcholine receptor M1 (Homo sapiens); experiment: Positive allosteric modulation of human muscarinic M1 receptor expressed in CHO Flp-In cells assessed as functional cooperativity with acetylcholine measured as IP1 accumulation upto 30 uM after 1 hr by HTRF method; assay type: cell-based; how it was run: as §2
[8] = biological target: T1, Muscarinic acetylcholine receptor M1 (Homo sapiens); experiment: Displacement of [3H]NMS from human muscarinic M1 receptor expressed in CHO Flp-In cells after 1 hr by microbeta liquid scintillation counting-based radioligand binding assay; assay type: cell-based
How it was run: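 Intact adherent Flp-In CHO cells expressing hM1 (10⁴ cells/well), incubated with 0.2 nM [3H]NMS, varying ACh and modulator in HEPES-buffered saline pH 7.4 for 1 h at 37 °C. Washed with ice-cold 0.9% NaCl, then scintillation counted. Fitted to an allosteric ternary complex model with [3H]NMS KA 0.2 nM. Mean ± SEM, ≥3 experiments in duplicate.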

Sequence of Muscarinic acetylcholine receptor M3 (Homo sapiens) (P20309 whole entry, looked up): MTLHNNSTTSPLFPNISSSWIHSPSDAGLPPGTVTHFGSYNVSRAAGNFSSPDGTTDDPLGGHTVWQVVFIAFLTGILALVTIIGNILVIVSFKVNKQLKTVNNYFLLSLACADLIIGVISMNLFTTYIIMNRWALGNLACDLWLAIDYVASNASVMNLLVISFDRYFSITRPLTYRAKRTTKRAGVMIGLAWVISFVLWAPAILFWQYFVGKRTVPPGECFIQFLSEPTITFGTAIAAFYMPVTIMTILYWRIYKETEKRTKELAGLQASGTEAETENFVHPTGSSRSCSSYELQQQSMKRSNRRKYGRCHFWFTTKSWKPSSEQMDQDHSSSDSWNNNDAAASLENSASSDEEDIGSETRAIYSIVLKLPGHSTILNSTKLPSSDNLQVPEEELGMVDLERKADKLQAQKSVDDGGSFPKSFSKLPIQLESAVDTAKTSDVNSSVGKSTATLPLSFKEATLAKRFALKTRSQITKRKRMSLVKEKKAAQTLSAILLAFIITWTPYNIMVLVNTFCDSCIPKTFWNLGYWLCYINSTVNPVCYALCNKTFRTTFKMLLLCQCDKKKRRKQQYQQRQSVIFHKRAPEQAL

Activity [1] | Intrinsic activity [2] | log(IA) [2] | Activity [3] | Activity [4] | Activity [5] | log(activity) [6] | Activity [7] | Kb [8] [µM] | pKb [8] | Compound
inactive | 0.22 | -0.6 | inactive | inactive | inactive | 1.84 |  |  |  | COc1ccc(Cn2cc(C(=O)O)c(=O)c3ccccc32)cc1
 |  |  |  |  |  |  | inactive | 30 | 4.53 | COc1ccccc1COc1ccccc1-c1ccn([C@H]2CCCC[C@@H]2O)c(=O)c1 (racemic)
inactive | 0.21 | -0.68 | inactive | inactive | inactive | 2.3 |  | 43 | 4.37 | Cn1cc(-c2ccc(COc3ccccc3-c3ccn([C@H]4CCCC[C@@H]4O)c(=O)c3)cc2)cn1 (racemic)
 |  |  |  |  |  |  | inactive | 42 | 4.38 | N#Cc1ccccc1COc1ccccc1-c1ccn([C@H]2CCCC[C@@H]2O)c(=O)c1 (racemic)
 |  |  |  |  |  |  | inactive |  | 3.86 | Nc1ccccc1-c1ccn([C@H]2CCCC[C@@H]2O)c(=O)c1 (racemic)
 |  | -1.24 |  |  |  | 0.92 |  |  | 3.88 | O=C(O)c1ccc(COc2ccccc2-c2ccn([C@H]3CCCC[C@@H]3O)c(=O)c2)cc1 (racemic)
 |  |  |  |  |  |  | inactive | 69 | 4.16 | O=c1cc(-c2ccccc2NCc2ccc(-c3ccccc3)cc2)ccn1[C@H]1CCCC[C@@H]1O (racemic)
 |  |  |  |  |  |  | inactive | 9.3 | 5.03 | O=c1cc(-c2ccccc2NCc2ccc(-c3ccncc3)cc2)ccn1[C@H]1CCCC[C@@H]1O (racemic)
 |  |  |  |  |  |  | inactive | 45 | 4.35 | O=c1cc(-c2ccccc2NCc2ccc(Br)cc2)ccn1[C@H]1CCCC[C@@H]1O (racemic)
 |  |  |  |  |  |  | inactive | 79 | 4.1 | O=c1cc(-c2ccccc2O)ccn1[C@H]1CCCC[C@@H]1O (racemic)
 |  |  |  |  |  |  | inactive | 30 | 4.52 | O=c1cc(-c2ccccc2OCc2ccc(-c3cnn(CC4CCCCC4)c3)cc2)ccn1[C@H]1CCCC[C@@H]1O (racemic)
 |  |  |  |  |  |  | inactive | 21 | 4.68 | O=c1cc(-c2ccccc2OCc2ccc(-c3cnn(Cc4ccccc4)c3)cc2)ccn1[C@H]1CCCC[C@@H]1O (racemic)
 |  |  |  |  |  |  | inactive | 58 | 4.24 | O=c1cc(-c2ccccc2OCc2ccc(Br)cc2)ccn1[C@H]1CCCC[C@@H]1O (racemic)
 |  |  |  |  |  |  | inactive | 18 | 4.75 | O=c1cc(-c2ccccc2OCc2ccc(Br)cc2F)ccn1[C@H]1CCCC[C@@H]1O (racemic)
 |  |  |  |  |  |  | inactive | 19 | 4.71 | O=c1cc(-c2ccccc2OCc2ccc(Oc3ccccc3)cc2)ccn1[C@H]1CCCC[C@@H]1O (racemic)
 |  |  |  |  |  |  | inactive | 33 | 4.48 | O=c1cc(-c2ccccc2OCc2ccccc2C(F)(F)F)ccn1[C@H]1CCCC[C@@H]1O (racemic)
